Measurements: ChEMBL document CHEMBL1127629, “Design and synthesis of RNA-specific groove-binding cations: implications for antiviral drug design” (J Med Chem, 1994)

How the values were obtained:
Assay type in all cases: nucleic-acid assay
Nucleic Acid [1] = test: Evaluated for thermal denaturation at pH 4.9 against poly(A)-poly(dt synthetic DNA oligonucleotide
Procedure, shortened: (§1)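 Polymer (poly(A)·poly(U) or poly(dA)·poly(dT)) at 1.0×10^-4 M in MES buffer (0.01 M MES, 0.001 M EDTA, 0.1 M NaCl), pH set with NaOH to the listed value. Compound added to a final drug:polymer phosphate ratio of 0.3. Absorbance at 260 nm followed while heating at 0.5 °C/min in 1-cm cells. ΔTm is the Tm shift of the complex versus the free polymer.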

Nucleic Acid [2] = test: Evaluated for thermal denaturation at pH 4.9 against poly(A)-poly(U) syntheticRNA oligonucleotide; procedure, shortened: as §1
Nucleic Acid [3] = test: Evaluated for thermal denaturation at pH 6.3 against poly(A)-poly(dt) synthetic DNA oligonucleotide; procedure, shortened: as §1
Nucleic Acid [4] = test: Evaluated for thermal denaturation at pH 6.3 against poly(A)-poly(U) synthetic RNA oligonucleotide; procedure, shortened: as §1
Nucleic Acid [5] = test: Evaluated for thermal denaturation at pH 3.9 against poly(A)-poly(dt) synthetic DNA oligonucleotide; procedure, shortened: as §1
Nucleic Acid [6] = test: Evaluated for thermal denaturation at pH 3.9 against poly(A)-poly(U) synthetic RNA oligonucleotide; procedure, shortened: as §1
Nucleic Acid [7] = test: Thermal denaturation at pH 6.3 against poly(A)-poly(U) synthetic RNA oligonucleotide; procedure, shortened: as §1
Nucleic Acid [8] = test: Thermal denaturation at pH 4.9 against poly(A)-poly(dt) synthetic DNA oligonucleotide; procedure, shortened: as §1

SMILES	ΔTm (Nucleic Acid [1])	ΔTm (Nucleic Acid [2])	ΔTm (Nucleic Acid [3])	ΔTm (Nucleic Acid [4])	ΔTm (Nucleic Acid [5])	ΔTm (Nucleic Acid [6])	ΔTm (Nucleic Acid [7])	ΔTm (Nucleic Acid [8])
OCC1CCCN(CCCN2CCCC(CO)C2)C1 (centres undefined)	0	0.9	0	0.4				
C1CCN(CCCN2CCCCC2)CC1	0	0	0	0				
OCC1CCN(CCCN2CCC(CO)CC2)CC1	0.5	0.5	0	0.2				
OC1CCN(Cc2ccc(CN3CCC(O)CC3)cc2)CC1			0	0				
c1cnc(N2CCN(Cc3cccc(CN4CCN(c5ncccn5)CC4)c3)CC2)nc1	0	0	0	0				
c1cc(CN2CCNCC2)ccc1CN1CCNCC1			0	0				
c1cc(CN2CCC(N3CCCCC3)CC2)ccc1CN1CCC(N2CCCCC2)CC1		15.4	3.5	8.1	5.6	17.7		6.7
c1cc(CN2CCN(Cc3ccc(CN4CCNCC4)cc3)CC2)ccc1CN1CCNCC1	5.1	15.7	2.3	0	12	29.3		
c1cc(CN2CCC(C3=NCCN3)CC2)ccc1CN1CCC(C2=NCCN2)CC1	9.5	20.7	8.7	16.2	8.8	23.3		
c1cc(CN2CCC(N3CCCCC3)CC2)cc(CN2CCC(N3CCCCC3)CC2)c1			3.3	8				
CN1CCN(CCCN2CCN(C)CC2)CC1	0	1.3	0	0	0	11		

Now from value to compound:

ΔTm (Nucleic Acid [1])	ΔTm (Nucleic Acid [2])	ΔTm (Nucleic Acid [3])	ΔTm (Nucleic Acid [4])	ΔTm (Nucleic Acid [5])	ΔTm (Nucleic Acid [6])	ΔTm (Nucleic Acid [7])	ΔTm (Nucleic Acid [8])	SMILES
0	0	0	0					N#CC1CCN(CCCN2CCC(C#N)CC2)CC1
8.3	22.9	6.5		10.4	34.7	7.6		C1CCN(C2CCN(CCN3CCN(CCN4CCC(N5CCCCC5)CC4)CC3)CC2)CC1
4.5	20.7	3.3	9.8	4.1	22.2			C1CCN(C2CCN(CCCN3CCC(N4CCCCC4)CC3)CC2)CC1
5.6	24.5	6.1	18.1	6.1	28.7			C(CN1CCC(C2=NCCN2)CC1)CN1CCC(C2=NCCN2)CC1
		0	0	0.2	2.4			c1ccc(CN2CCN(CCCN3CCN(Cc4ccccc4)CC3)CC2)cc1
0.2	0.3	0	0					C1CCN(CCN2CCN(CCN3CCCCC3)CC2)CC1
0	0	0	0					c1cnc(N2CCN(Cc3ccc(CN4CCN(c5ncccn5)CC4)cc3)CC2)nc1
0.7	1.2	0.1	0					C(CC1CCNCC1)CC1CCNCC1
